FID counter = displaces DNA intercalator in HCV helicase counter-screen | inhibition, % at 7.9 µM | hit rate 0.17% among 290,000 | DNA fluorescent intercalator displacement, fluorescence; in the data active = inhibition above about 37%;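 note: higher means more ethidium bromide displaced from hairpin DNA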
PP5 primary = PP5 (human) phosphatase inhibition | P53041 | purified PP5c, OMFP substrate fluorescence | inhibition, % at 6.7 µM | hit rate 0.18% among 320,000 | AID 1987;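 active = inhibition above the campaign's mean inhibition across all tested compounds plus 3 SD, cut at about 9.5% in these data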
PP1 inh = counter-screen for PP5 inhibitors: inhibitors of human PP1-alpha | P62136 | purified PP1alpha, OMFP fluorescence | inhibition, % at 6.7 µM | hit rate 0.9% among 320,000;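 active = inhibition above the mean inhibition of all tested compounds plus 3 SD, computed separately for each screening campaign, cut at about 15% in these data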
Target sequence (P62136 whole entry, looked up): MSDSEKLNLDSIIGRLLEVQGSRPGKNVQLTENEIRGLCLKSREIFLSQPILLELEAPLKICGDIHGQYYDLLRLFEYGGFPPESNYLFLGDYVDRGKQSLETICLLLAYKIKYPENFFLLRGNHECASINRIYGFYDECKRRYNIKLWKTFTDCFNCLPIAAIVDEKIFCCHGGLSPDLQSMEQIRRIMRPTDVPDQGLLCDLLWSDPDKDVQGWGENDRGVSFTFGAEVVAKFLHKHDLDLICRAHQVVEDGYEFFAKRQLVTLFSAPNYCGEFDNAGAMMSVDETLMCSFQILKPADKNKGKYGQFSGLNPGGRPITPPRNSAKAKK
NS3 helicase inh = blocks Hepatitis C virus NS3 helicase unwinding; NS3 helicase DNA unwinding, Cy5 molecular beacon fluorescence; inhibition, % at 10.9 µM; hit rate 0.56% among 290,000;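 active = inhibition above the mean of all tested compounds plus 3 SD, set per campaign, cut at about 35% in these data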
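System: Hepatitis C virus NS3 helicase domain fragment enzyme | Reagent: Annealed dual-labelled DNA beacon duplex, ATP-started | Compound dosing: 10.9 µM single point, 0.8% DMSO | Incubation: 1 h reaction at 25 °C, ATP-initiated | Technique: Cy5 fluorescence | Evaluation: Percent inhibition from t60/t0 fluorescence ratio | Benchmarks: Low DMSO, high thioflavine S at 110 µM | Replication: Singlicate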
HIF act = HIF pathway transcriptional activation. activation, % at 7.5 µM (by protocol). U2OS HRE-luciferase reporter, luminescence; normalized: DMSO 0%, desferrioxamine 100%. hit rate 0.32% among 300,000. AID 1910;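 active = mean activation of at least 10% of the iron chelator positive control signal, with at least half of replicates also reaching 10%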
Numbers stand for hits; n = inactive; x = no result shown. Most compounds without a hit are left out; they make up all but 1.9% or so of the library.

SMILES | FID counter | PP5 primary | PP1 inh | NS3 helicase inh | HIF act
O=C1NC(=Nc2ccc(O)cc2)S/C1=C\C=C\c1ccco1 | n | n | 16 | n | n
Cc1noc(C)c1COC(=O)C1CC(O)CN1S(=O)(=O)c1ccc(Cl)cc1 (stereo not given) | n | n | n | n | 61
Cc1c(C)n(CCN(C)C)c2ccc(C(=O)OCCN(C)C)cc12 | 62 | n | n | n | n
COC(=O)c1cc(=O)c2c(C)nc(C(Cl)(Cl)Cl)nc2[nH]1 | n | n | n | n | n
O=C(N/N=C/c1ccccn1)c1ccc(Cl)cc1 | n | n | n | n | 12
Cc1cccc(/C=N/NC(=O)c2ccc(NC(=O)c3ccc(Cl)cc3)cc2)n1 | n | n | 15 | n | n
O=C(CC1(O)C(=O)c2ccccc2C1=O)c1ccccc1 | n | n | n | n | n
COc1ccccc1/C=N/NC(=O)c1ccc(CN2C(=O)c3cccc4cccc2c34)cc1 | n | n | 16 | n | n
COc1ccc(N2CCN(C(=O)COC(=O)COc3cccc(C(F)(F)F)c3)CC2)cc1 | x | n | n | x | x
COc1cccc(C(=O)NC(=S)Nn2cnnc2)c1OC | n | n | n | n | n
O=C(O)c1ccc2c(=O)n(Cc3ccccc3)c(SCc3ccc([N+](=O)[O-])cc3)nc2c1 | n | n | 18 | n | n
CCCc1ccc(-c2cc(C(=O)N/N=C/c3ccc([N+](=O)[O-])o3)c3ccccc3n2)cc1 | n | n | 17 | n | n
CCOC(=O)NNC(=O)NCCCCCCNC(=O)NNC(=O)OCC | n | n | n | n | n
c1ccc(COc2ccc(OCCCCN3CCCCC3)cc2)cc1 | 44 | n | n | n | n
CN(C)CCCN(C(=O)c1ccc(S(=O)(=O)N2CCOCC2)cc1)c1nc2cc3c(cc2s1)OCO3 | n | n | n | n | n
O=C(Nc1ccc2nc(-c3ccco3)c(-c3ccco3)nc2c1)N1CCCCCC1 | n | n | 37 | 49 | n
Cc1ccccc1C(=O)Nc1ccccc1C(=O)N1CCC(C)CC1 | n | n | n | n | n
Cc1nnsc1C(=O)N/N=C/c1ccccc1 | n | n | n | n | n
Cc1cc(-c2csc(NC(=O)c3ccc(=O)n(C)n3)n2)c(C)n1CC1CCCO1 (stereo not given) | n | n | 16 | n | n
COc1ccc(Cl)cc1C(Nc1cccnc1)c1ccc2cccnc2c1O (stereo not given) | n | n | 17 | n | n
C#CCOCCOCCOCCNc1nc(N2CCN(C(=O)[C@H]([C@@H](C)CC)n3cc([C@@H](N)CC(C)C)nn3)CC2)nc(N2CCN(C(=O)[C@H](CCCCN)n3cc([C@@H](N)C(C)CC)nn3)CC2)n1 (stereo not given in full) | 45 | n | n | n | n
Cc1ccc(S(=O)(=O)NCC(=O)NC2CC2)cc1 | n | n | n | n | n
Cc1cc(C)c2c(N)c(C(=O)Nc3ccccc3F)sc2n1 | n | n | n | n | 30
O=C(OCCNc1ccc(C(F)(F)F)cc1[N+](=O)[O-])c1cc2ccccc2oc1=O | n | n | n | n | n
C#CCOCCOCCOCCNc1nc(N2CCN(C(=O)[C@H]([C@@H](C)CC)n3cc([C@@H](N)CC(C)C)nn3)CC2)nc(N2CCN(C(=O)[C@H](CCCCN)n3cc([C@@H](N)CC(C)C)nn3)CC2)n1 | 38 | n | n | n | n
SMILES | FID counter | PP5 primary | PP1 inh | NS3 helicase inh | HIF act
O=C(CN1CCCC1)Nc1ccc(-c2nc3cc(NC(=O)CN4CCCC4)ccc3o2)cc1 | 47 | n | n | n | 13
CSc1nc(NCCCN(C)C)c2c3c(sc2n1)CN(C)CC3 | 42 | x | x | n | n
COCCN1C(=O)c2cc(C(=O)Nc3ccc(OC)c(OC)c3)ccc2C1Nc1ccc(OC)c(OC)c1 (stereo not given) | n | n | n | n | n
Cc1cccc(NC(=O)CCS(=O)(=O)c2ccc(Cl)cc2)c1 | n | n | n | n | n
CC(=O)NN(O)C1N(C)C(=O)N(Cc2ccccc2)C1(C)C (stereo not given) | x | n | n | x | n
CCc1c(O)cc2n(c1=O)-c1ccc(Cl)cc1C2(C)C | n | n | n | n | n
O=C(CN1CCN(c2nc(-c3ccc(Cl)cc3)cs2)CC1)NCc1ccco1 | n | n | 16 | n | n
O=C(NNC(=S)NC(=O)c1ccccc1)c1ccc([N+](=O)[O-])cc1 | n | n | n | n | n
O=C(CSc1nnc2ccccn12)Nc1cccc(S(=O)(=O)N2CCOCC2)c1 | n | n | n | n | n
c1ccc(C2=Nn3c(nnc3-c3cc(-c4ccccc4)n[nH]3)SC2)cc1 | n | n | n | n | n
Fc1cc(Br)ccc1NC(=S)Nc1ccccc1 | n | n | n | n | n
Cc1nnsc1C(=O)N/N=C/c1ccc2ccccc2c1O | n | n | n | n | 115
O=C(c1ccc(CNS(=O)(=O)c2ccc(Br)cc2)cc1)N1CCCC1 | n | n | n | n | n
Cc1cc(O)c(-c2cc(C(=O)NCc3ccc4c(c3)OCO4)[nH]n2)cc1C | n | n | 16 | n | n
C#CCOCCOCCOCCNc1nc(N2CCN(C(=O)C([C@@H](C)CC)n3cc(C(N)COC(=O)C(F)(F)F)nn3)CC2)nc(N2CCN(C(=O)[C@H](CCCCN)n3cc(C(N)[C@H](C)CC)nn3)CC2)n1 (stereo not given in full) | x | n | 17 | x | n
CC1=NN(C(N)=S)C(=O)C1N=Nc1ccc(O)cc1 (stereo not given) | n | x | x | n | n
CCCCOC(=O)n1c(=O)oc2cc(S(=O)(=O)N3CCCCC3)ccc21 | n | n | n | n | 55
CC(=O)NC(c1ccc(C)cc1)c1cc(Cl)c2cccnc2c1O (stereo not given) | n | x | x | n | 9.8
Cc1cc(Nc2ccc(Cl)cc2)nc(NCc2ccccc2)n1 | n | n | 17 | n | n
CCN1/C(=C\C(=S)Nc2ccccc2)Sc2ccccc21 | n | n | n | n | n
Cc1nnc2c3ccccc3c(Cl)nn12 | n | n | n | n | n
CC(C)c1ccc(S(=O)(=O)c2cn(Cc3ccc(F)cc3)c3cc4c(cc3c2=O)OCO4)cc1 | n | n | n | n | n
O=[N+]([O-])c1c(Nc2ccc(O)cc2)cc(Cl)c2nonc12 | n | n | n | n | n
Cc1cccc(C)c1NC(=S)/C(=C(\[O-])c1cccs1)[n+]1ccccc1 | n | n | n | n | n
CCN(C(=O)CSc1ncn[nH]1)C1CCCCC1 | n | n | n | n | 77
SMILES | FID counter | PP5 primary | PP1 inh | NS3 helicase inh | HIF act
[O-]/C(=C(\C(=S)Nc1cccc2ccccc12)[n+]1ccccc1)c1cccs1 | n | n | n | n | 55
COc1cccc(CNCCc2c[nH]c3ccccc23)c1OCc1ccccc1 | 52 | n | n | n | n
O=C1CC(=O)N(Cc2ccco2)C(=S)N1 | n | n | n | n | n
CCN1CCN(C(=O)c2ccc3c(c2)N(Cc2ccccc2F)C(=O)c2ccccc2S3(=O)=O)CC1 | n | n | n | n | n
CNC(=O)c1c(NC(=O)C2=COCCO2)sc2c1CCCC2 | n | n | n | n | n
CC(C)c1ccc(/C=N/Nc2cc(N3CCOCC3)nc(N3CCOCC3)n2)cc1 | n | n | n | n | x
CCCCc1cc(=O)oc2cc(C)cc(OC(C)C(=O)NCC3CCC(C(=O)O)CC3)c12 (stereo not given) | n | n | n | n | n
COc1cc(OC)c2c(-c3ccccc3)cc(=O)oc2c1C(CCN1CCN(c2ccccc2)CC1)c1ccc(N(C)C)cc1 (stereo not given) | x | n | 16 | x | n

Screens (PubChem BioAssay)
